# Test results: ChEMBL document CHEMBL3352779, “Synthesis and biological evaluation of 4-aza-2,3-dihydropyridophenanthrolines as tubulin polymerization inhibitors” (Bioorg Med Chem Lett, 2014)
# Calls of active or inactive are those of the source. The rule behind the calls is not given here.
# Key:
# [1] = (§1) Antiproliferative activity against human MiaPaCa cells after 48 hrs by SRB assay; format: functional; conditions: MIA PaCa-2, 48 h
# Outline: (§2)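 Sulforhodamine B growth assay run on MIAPACA, MCF-7 and HeLa human cancer lines, with etoposide and podophyllotoxin as positive controls. Potency expressed as GI₅₀.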
# [2] = test system: MCF7; assay: Antiproliferative activity against human MCF7 cells after 48 hrs by SRB assay; format: functional; outline: as §2
# [3] = test system: HeLa; assay: Antiproliferative activity against human HeLa cells after 48 hrs by SRB assay; format: functional; outline: as §2
# [4] = target: T1, Tubulin (Homo sapiens) (UniProt P68371+Q9H4B7+P0DPH7+P68366+Q13509+Q71U36+P04350+Q3ZCM7+P07437+P68363+Q9BQE3+Q6PEY2+Q13885+Q9BVA1+Q9BUF5); assay: Induction of tubulin polymerization in human HeLa cells assessed as increase of tubulin polymerized fraction at 5 uM after 24 hrs by immunoblot analysis; format: cell-based
# Outline: (§3)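 HeLa cells treated at 5 µM for 24 h, then permeabilized. Soluble and polymerized tubulin fractions collected separately and analysed by immunoblotting, with DMSO-treated cells as control.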
# [5] = target: T1, Tubulin (Homo sapiens); assay: Inhibition of tubulin polymerization in human HeLa cells assessed as increase of tubulin soluble fraction at 5 uM after 24 hrs by immunoblot analysis; format: cell-based; outline: as §3
# [6] = test system: MiaPaCa; assay: as §1; format: functional; outline: as §2
# [7] = target: Tubulin (Bos taurus, UniProt Q6B856+Q862L2+Q862F3); assay: Inhibition of bovine brain tubulin polymerization measured for 1 hr at 1 min intervals by fluorescence assay
# [8] = test system: HeLa; assay: Cell cycle arrest in human HeLa cells assessed as accumulation of cells at G2/M phase at 5 uM after 24 hrs by FACS analysis (Rvb =33.25 %); format: functional
# [9] = test system: HeLa; assay: Disruption of microtubule network in human HeLa cells at 5 uM after 24 hrs by immunohistochemistry; format: cell-based
# Outline: (§4)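 HeLa cells exposed to 5 µM for 24 h, then fixed and stained with anti-tubulin antibody, with DAPI counterstain. Merged tubulin/DAPI fluorescence images examined for microtubule network and nuclear condensation.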
# [10] = test system: HeLa; assay: Mitotic arrest in human HeLa cells assessed as cell rounding at 5 uM after 24 hrs by immunohistochemistry; format: functional, cell-based; outline: as §4
smiles,measurement,setting,value
COc1ccc(C2C3=C(COC3=O)Nc3c2c2cccnc2c2ncccc32)c(O)c1 (stereo not given),GI50,[1],9800 nM
same,GI50,"[2]; MCF7, 48 h",9700 nM
same,GI50,[3],7000 nM
COc1ccc(C2C3=C(COC3=O)Nc3c2c2cccnc2c2ncccc32)cc1OC (stereo not given),GI50,[1],5900 nM
same,GI50,"[2]; MCF7, 48 h",4600 nM
same,GI50,[3],40 nM
CC(=O)O[C@H]1C(=O)[C@@]2(C)[C@H]([C@H](OC(=O)c3ccccc3)[C@]3(O)C[C@H](OC(=O)[C@H](O)[C@@H](NC(=O)c4ccccc4)c4ccccc4)C(C)=C1C3(C)C)[C@]1(OC(C)=O)CO[C@@H]1C[C@@H]2O,Activity,[4],Active
COc1cc(C2C3=C(COC3=O)Nc3c2c2cccnc2c2ncccc32)cc(OC)c1OC (stereo not given),GI50,[1],2800 nM
same,GI50,"[2]; MCF7, 48 h",1700 nM
same,GI50,[3],100 nM
COc1ccc(C2C3=C(COC3=O)Nc3c2c2cccnc2c2ncccc32)cc1 (stereo not given),GI50,[1],3400 nM
same,GI50,"[2]; MCF7, 48 h",4600 nM
same,GI50,[3],4200 nM
O=C1OCC2=C1C(c1cccc(Cl)c1)c1c(c3cccnc3c3ncccc13)N2 (stereo not given),GI50,[1],13600 nM
same,GI50,[2],inactive
same,GI50,[3],inactive
Cc1ccc(O)c(C2C3=C(COC3=O)Nc3c2c2cccnc2c2ncccc32)c1 (stereo not given),GI50,[1],1900 nM
same,GI50,[2],inactive
same,GI50,[3],600 nM
O=C1OCC2=C1C(c1ccc(O)c(Cl)c1)c1c(c3cccnc3c3ncccc13)N2 (stereo not given),GI50,[1],900 nM
same,GI50,"[2]; MCF7, 48 h",7700 nM
same,GI50,[3],300 nM
COc1cc([C@@H]2c3cc4c(cc3[C@H](O)[C@H]3COC(=O)[C@H]23)OCO4)cc(OC)c1OC [PODOFILOX],GI50,[1],500 nM
same,GI50,"[2]; MCF7, 48 h",230 nM
same,GI50,[3],710 nM
same,inhibition,[5],Active
O=C1OCC2=C1C(c1ccc(C(F)(F)F)cc1)c1c(c3cccnc3c3ncccc13)N2 (stereo not given),GI50,[1],700 nM
same,GI50,"[2]; MCF7, 48 h",60 nM
same,GI50,[3],2600 nM
Cc1cccc(C2C3=C(COC3=O)Nc3c2c2cccnc2c2ncccc32)c1O (stereo not given),GI50,[1],500 nM
same,GI50,"[2]; MCF7, 48 h",10300 nM
same,GI50,[3],200 nM
O=C1OCC2=C1C(c1ccc(O)c(Br)c1)c1c(c3cccnc3c3ncccc13)N2 (stereo not given),GI50,[1],2000 nM
same,GI50,"[2]; MCF7, 48 h",7600 nM
same,GI50,[3],< 10 nM
COc1cc([C@@H]2c3cc4c(cc3[C@@H](O[C@@H]3O[C@@H]5CO[C@@H](C)O[C@H]5[C@H](O)[C@H]3O)[C@H]3COC(=O)[C@H]23)OCO4)cc(OC)c1O [ETOPOSIDE],GI50,[1],1300 nM
same,GI50,"[2]; MCF7, 48 h",250 nM
same,GI50,[3],640 nM
O=C1OCC2=C1C(c1cc(Br)ccc1O)c1c(c3cccnc3c3ncccc13)N2 (stereo not given),GI50,[1],5400 nM
same,GI50,"[2]; MCF7, 48 h",9200 nM
same,GI50,[3],1760 nM
O=C1OCC2=C1C(c1ccc(F)cc1)c1c(c3cccnc3c3ncccc13)N2 (stereo not given),GI50,[6],inactive
same,GI50,[2],inactive
same,GI50,[3],150 nM
COc1ccc(F)c(C2C3=C(COC3=O)Nc3c2c2cccnc2c2ncccc32)c1 (stereo not given),GI50,[1],20 nM
same,GI50,"[2]; MCF7, 48 h",10 nM
same,GI50,[3],< 10 nM
same,IC50,[7],830 nM
same,Activity,[8],82.04%
same,Activity,[9],Active
same,Activity,[10],Active
same,inhibition,[5],Active
O=C1OCC2=C1C(c1cc(Cl)ccc1O)c1c(c3cccnc3c3ncccc13)N2 (stereo not given),GI50,[6],inactive
same,GI50,[2],inactive
same,GI50,[3],300 nM
O=C1OCC2=C1C(c1ccc(F)c(F)c1)c1c(c3cccnc3c3ncccc13)N2 (stereo not given),GI50,[1],500 nM
same,GI50,"[2]; MCF7, 48 h",< 10 nM
same,GI50,[3],30 nM
same,IC50,[7],920 nM
same,Activity,[8],76.44%
same,Activity,[9],Active
same,Activity,[10],Active
same,inhibition,[5],Active
O=C1OCC2=C1C(c1cc(F)c(F)c(F)c1)c1c(c3cccnc3c3ncccc13)N2 (stereo not given),GI50,[6],inactive
same,GI50,[2],inactive
same,GI50,[3],2500 nM
COc1ccc(OC)c(C2C3=C(COC3=O)Nc3c2c2cccnc2c2ncccc32)c1 (stereo not given),GI50,[1],100 nM
same,GI50,"[2]; MCF7, 48 h",8400 nM
same,GI50,[3],< 10 nM
same,IC50,[7],2000 nM
same,Activity,[8],73.77%
COc1ccc(C2C3=C(COC3=O)Nc3c2c2cccnc2c2ncccc32)cc1F (stereo not given),GI50,[1],1200 nM
same,GI50,"[2]; MCF7, 48 h",6400 nM
same,GI50,[3],800 nM
COc1ccc(C2C3=C(COC3=O)Nc3c2c2cccnc2c2ncccc32)c(OC)c1OC (stereo not given),GI50,[1],3700 nM
same,GI50,"[2]; MCF7, 48 h",8200 nM
same,GI50,[3],160 nM
COc1cc(C2C3=C(COC3=O)Nc3c2c2cccnc2c2ncccc32)cc(OC)c1O (stereo not given),GI50,[1],100 nM
same,GI50,"[2]; MCF7, 48 h",2100 nM
same,GI50,[3],1700 nM
